# A selection: hits, their analogues and other compounds. The true share with any hit is near 9.6%.
# Lmaj promast – inhibitors of Leishmania major promastigote growth | hit rate 9% among 200,000 | Leishmania major promastigotes, resazurin fluorescence viability | inhibition, % at 10 µM; in the data active = inhibition above about 50%;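 note: promastigotes grown with compound for 44 hours at 28 °C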
# HCT116 PTEN-null – suppresses growth of cells with PTEN deletion; HCT116 PTEN-null viability, CellTiter-Glo, 60 h; active compounds read low; viability, % at 10 µM; hit rate 1.2% among 140,000; AID 827;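 active = viability at or below a set limit, 4 SD under the median of all tested compounds, cut at about 3.7% in these data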;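 note: PTEN knockout HCT116 line with beta catenin targeted HCT116 as companion control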
# PMI act – phosphomannose isomerase (human) activation; hit rate 0.005% among 190,000; activation factor at 20 µM; purified human PMI, coupled resazurin fluorescence, 20 min; active compounds read high; 1 = vehicle control, 0 substrate-free wells; P34949;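 active = activation factor of 2 or more at 20 µM, relative to plate controls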
# Target sequence (P34949 whole entry, looked up): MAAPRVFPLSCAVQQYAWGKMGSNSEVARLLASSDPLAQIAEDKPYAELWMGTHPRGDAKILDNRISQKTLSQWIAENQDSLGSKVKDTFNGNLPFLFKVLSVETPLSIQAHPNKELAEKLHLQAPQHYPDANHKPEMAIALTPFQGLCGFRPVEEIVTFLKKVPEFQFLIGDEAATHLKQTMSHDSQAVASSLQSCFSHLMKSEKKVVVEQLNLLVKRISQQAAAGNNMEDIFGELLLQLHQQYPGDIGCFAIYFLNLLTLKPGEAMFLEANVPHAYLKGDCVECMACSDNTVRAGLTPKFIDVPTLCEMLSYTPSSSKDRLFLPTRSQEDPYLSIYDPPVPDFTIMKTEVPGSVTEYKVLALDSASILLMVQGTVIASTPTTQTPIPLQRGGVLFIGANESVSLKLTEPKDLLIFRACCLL
# HCT116 bCat-KO – beta-catenin-lacking colon tumor cell growth suppression; HCT116 beta-catenin knockout viability, CellTiter-Glo, 60 h; active compounds read low; viability, % at 10 µM; hit rate 1.5% among 140,000;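 active = viability at or under a set limit, the compound median less 4 SD, cut at about 6% in these data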;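 note: 0% = Hyamine 1622 control at 20 µM and 100% = untreated cell control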
# PMI act satM6P – increases human PMI activity with near-saturating mannose 6-phosphate; activation factor at 20 µM; AID 1216; hit rate 0.34% among 190,000; P34949; coupled PMI enzyme assay, resazurin fluorescence, 20 min; active compounds read high; 1 = untreated enzyme, 0 = substrate-free blank;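 active = activation factor of 2 or more at 20 µM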
#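 Material: human phosphomannose isomerase with PGI, G6PDH, diaphorase coupling enzymes; amount: PMI at 15 ng/mL final; also added: Mannose-6-phosphate 1.0 mM (near-saturating) plus 0.22 mM NADP+; incubation: enzyme reaction with compound 20 min at room temperature; signal: resorufin fluorescence (Ex 544/Em 590 nm) from resazurin via diaphorase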
# * hit, by the source's call; · = no result given.
SMILES,Lmaj promast,HCT116 PTEN-null,PMI act,HCT116 bCat-KO,PMI act satM6P
CCOC(=O)C(Oc1ccc2c(-c3ccc(OC)cc3)cc(=O)oc2c1C)c1ccccc1 (configuration not stated),100*,78,0.9,79,1
O=C(Oc1ccc(/C=N/Nc2nc(N3CCCCC3)nc(N3CCCCC3)n2)cc1)c1ccco1,48,·,·,·,·
CN(Cc1ccccc1)c1nc2c(c(=O)[nH]c(=O)n2C)n1Cc1ccccc1Cl,70*,94,0.8,82,0.8
O=C(c1cc(C2CC2)nc2ccccc12)N1N=C(C(F)F)CC1(O)C(F)F (configuration not stated),14,86,1,78,1
Cc1cc(C)cc(NC(=S)N2CCN(Cc3ccccc3)CC2)c1,10,·,1,·,1
COc1ccccc1C(NC(=O)C1CCCCC1)c1c(O)ccc2ccccc12 (configuration not stated),40,91,1,80,1
COc1cc(CNc2ccc(C(=O)O)cc2)cc(Br)c1OCC(=O)NC(C)(C)C,-9,97,1,94,0.9
O=C(CCC(=O)N1CCN(S(=O)(=O)c2ccc(Cl)cc2)CC1)Nc1ccc2ccccc2c1,81*,72,0.7,78,0.8
O=C(CCC1CCCC1)N1CCC(N2CCCCCC2)CC1,91*,90,1,85,0.8
COc1ccccc1NC(=O)c1ccc(NC(=O)CSc2n[nH]c(N)n2)cc1,65*,96,0.9,99,1
CCOc1cccc(-c2nnc3n2N=C(c2cc(OC)ccc2OC)CS3)c1,66*,18,1.1,18,1.2
O=C(CCl)Nc1cc(-c2ccccc2)nn1-c1ccccc1,98*,2.5*,1,3.6*,1
CC(C)(C)c1ccc(/C=C/C(=O)c2ccc(NC3=NCCCS3)cc2)cc1,100*,0.9*,0.8,1.1*,0.8
CCN(CC)S(=O)(=O)c1ccc(C(=O)OCCN2C(=O)c3cccc4c(N5CCOCC5)ccc(c34)C2=O)cc1,21,65,0.8,67,0.9
CCNC(=O)c1ccccc1CCc1ccccc1,0,·,1,·,1
O=C1COc2ccc(C(=O)c3ccccc3C(=O)NCc3ccco3)cc2N1,6,102,1,99,1
Cc1[nH]nc2c1C(c1ccccc1)C1=C(CC(C)(C)CC1=O)N2 (configuration not stated),29,74,1,67,1
Cc1ccc(C(CC(=O)c2ccco2)SCCO)cc1 (configuration not stated),33,5,0.1,5.5*,1
Cn1c(Sc2ccc([N+](=O)[O-])cc2C(F)(F)F)nnc1-c1ccccc1,62*,78,1,60,1
CN(C)C(=O)/C(C#N)=C\c1cc(Br)c(Sc2ccc(Cl)cc2)o1,19,13,1,21,1
O=c1[nH]ncc(N/N=C/c2ccccc2)c1Cl,-8,98,0.8,96,0.9
CCCOC(=O)C1=C(C)NC2=C(C(=O)CC(C)(C)C2)C1c1cccnc1 (configuration not stated),90*,97,1.1,96,1.1
CC(=O)Oc1ccc(OC(C)=O)c(SCCCCCN2CCOCC2)c1,-4,38,0.9,48,0.7
CNC(=O)c1ccccc1Sc1ccccc1C#N,-4,·,1.1,·,1.1
Cc1nc(NC(=O)c2ccccc2)sc1-c1csc(NCCc2ccccc2)n1,100*,35,0.9,37,0.9
SMILES,Lmaj promast,HCT116 PTEN-null,PMI act,HCT116 bCat-KO,PMI act satM6P
COc1ccc(/C=N/Nc2nc(Nc3ccccc3)nc(N3CCCC3)n2)cc1,12,·,1,·,1
CC(C)(C)c1ccc(OCCCC(=O)NC2=NCCS2)cc1,-3,79,1,79,1
Cc1cc(C)n(C(=O)c2ccccc2[N+](=O)[O-])n1,-1,102,0.9,102,1
Cc1ccc2c(C)nc(Nc3nc(CSc4nc5ccccc5[nH]4)cc(=O)[nH]3)nc2c1,100*,96,1,97,1.1
C=CCc1ccc(OCCCCNC2CCCC2)c(OC)c1,89*,·,1,·,1.1
Cc1cc(NC(=O)CN2C(=O)NC3(CCC(C)CC3)C2=O)no1 (configuration not stated),-4,93,1,91,1
CCc1ccc(-c2cn(-c3nc(C)cc(C)n3)c(=N)o2)cc1,4,61,0.8,70,1
CCCC(C(=O)NC1CCCC1)N(Cc1ccc2c(c1)OCO2)C(=O)c1snc(C(N)=O)c1N (configuration not stated),54*,73,1.1,71,1.1
Cc1nc(C)c(C(=O)NCc2ccccc2Cl)o1,4,87,1,87,1
COc1ccc(-c2cc(C(F)(F)F)c(C#N)c(SCC(=O)Nc3ccccc3C#N)n2)cc1,-6,5,1.1,3.2*,1.1
O=C(NNC(=S)NCc1ccco1)c1ccc(S(=O)(=O)N2CCOCC2)cc1,-9,·,1,·,1
O=C(CNC(=O)OCc1ccccc1)NCC(=O)N1CCCC1C(=O)OCc1ccccc1 (configuration not stated),-5,81,0.9,87,0.9
CCn1c(CCNC(=O)c2cccs2)n[nH]c1=S,-4,96,1.1,93,1.1
COc1ccc(NC(=S)N2CCN(Cc3ccc(C)cc3)CC2)cc1,62*,·,1,·,1
CC(C)(C)NCCCCOc1ccccc1F,100*,106,1,89,0.9
COc1ccc(OC)c(S(=O)(=O)NCc2csc(-c3ccccc3)n2)c1,78*,109,1,110,1
CN(C)CCCN1C(=O)c2cccc3c(Br)ccc(c23)C1=O,100*,·,0.7,·,0.5
O=c1[nH]c(CSc2nnc(Cc3ccccc3)o2)nc2ccccc12,-6,·,1.1,·,1.1
CCOC(=O)C1=C(C)NC2=C(C(=O)CCC2)C1c1cccs1 (configuration not stated),16,97,0.8,95,0.8
Cc1nc2cc(-c3cccc(F)c3)nn2c(C)c1CCC(=O)NC(C)CCc1ccco1 (configuration not stated),100*,61,1,58,1
COc1cccc(OC)c1C(=O)N1CCN(c2c(Cc3ccccc3)c(C)nc3ncnn23)CC1,-3,90,1.1,102,1
COC(=O)c1ccccc1NC(=O)CN1CCN(C23CC4CC(CC(C4)C2)C3)CC1,86*,71,1,71,1
COC(=O)c1c(NC(=O)CSc2nc3nc(C)cc(C)n3n2)sc(C)c1C,52*,95,0.9,83,0.9
Cc1cc2ncn(/N=C/c3cc(Br)ccc3O)c2cc1C,28,89,1,84,1.1
CC(C)CC(=O)Nc1ccc(F)c(Cl)c1,60*,89,1,97,1
OC1(c2cccc(F)c2)CCN(Cc2ccncc2)CC1,94*,94,0.9,91,0.8
Cc1ccc(C(=O)C[n+]2ccc(Cc3ccccc3)cc2)cc1,86*,·,1.4,·,1.1

# Bioassay records deposited in PubChem by several laboratories.
